FXIIa inh 1536: inhibitors of human coagulation factor XIIa | 0.3% of 220,000 active | purified FXIIa, Boc-QGR-AMC fluorogenic substrate, 2 h | inhibition, % at 5 µM | P00748 | AID 800; in the data active = inhibition above about 40%;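 note: 0% = enzyme with no compound and 100% = blank without enzyme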
hK5 inh: inhibitors of human kallikrein 5; inhibition, % at 5 µM; recombinant hK5, fluorogenic AMC substrate cleavage; AID 873; 0.59% of 210,000 active;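 active = inhibition of 40% or more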;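 note: 0% = enzyme controls without compound and 100% = no-enzyme blanks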
Thrombin inh: thrombin (human) inhibition. alpha-thrombin, Boc-VPR-AMC fluorogenic substrate cleavage. inhibition, % at 5 µM. 0.26% of 220,000 active. AID 1046. P00734;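 active = inhibition at or above 40%; inactive = inhibition below 40%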;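 note: 0% = enzyme with no compound and 100% = wells without enzyme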
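signal = AMC fluorescence, 355/460 nm | material = human alpha-thrombin enzyme | control set = enzyme without compound as high, wells lacking enzyme as low | times = reaction at room temperature | read-out basis = percent inhibition scaled between no-compound controls and no-enzyme blanks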
Furin inh: blocks human furin protease activity | 0.061% of 220,000 active | AID 463115 | purified furin, fluorogenic substrate cleavage | inhibition, % at 20 µM or 30 µM | P09958; in the data active = inhibition above about 25%
Target sequence (P09958 108-714 limits assumed): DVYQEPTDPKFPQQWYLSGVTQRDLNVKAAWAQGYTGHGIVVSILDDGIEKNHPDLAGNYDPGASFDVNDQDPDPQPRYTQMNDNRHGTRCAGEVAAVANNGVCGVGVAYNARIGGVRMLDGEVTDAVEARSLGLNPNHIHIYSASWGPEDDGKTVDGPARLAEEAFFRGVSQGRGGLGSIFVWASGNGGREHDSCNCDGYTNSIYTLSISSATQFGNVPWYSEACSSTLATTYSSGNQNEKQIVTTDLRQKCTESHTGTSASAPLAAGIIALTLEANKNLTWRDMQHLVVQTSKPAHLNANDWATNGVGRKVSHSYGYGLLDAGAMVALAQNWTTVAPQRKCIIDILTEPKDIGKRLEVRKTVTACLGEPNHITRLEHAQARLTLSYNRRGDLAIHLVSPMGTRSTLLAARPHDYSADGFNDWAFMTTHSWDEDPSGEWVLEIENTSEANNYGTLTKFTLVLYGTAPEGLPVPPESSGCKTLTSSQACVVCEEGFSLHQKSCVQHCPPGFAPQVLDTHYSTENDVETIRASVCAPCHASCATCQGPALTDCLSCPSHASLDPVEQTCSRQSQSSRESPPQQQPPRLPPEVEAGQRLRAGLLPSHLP
HSV replic up: increases HSV replication in cells; HSV replication augmentation in cells, fold increase; maximum fold increase; 0.005% of 220,000 active; in the data active = maximum fold increase above about 1.5; tested in PC3 cells
FXIa inh: factor XIa (human) inhibition; inhibition, % at 5 µM; P03951; 0.14% of 220,000 active; purified FXIa, Boc-Glu-Ala-Arg-AMC fluorogenic substrate; AID 798;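 active = inhibition of at least 40%; inactive = inhibition below 40%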;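 note: fluorescence of freed AMC excited at 355 nm; 0% = enzyme without compound and 100% = no enzyme blank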
* = called active by the depositor; i = inactive; . = no result given. Shown are actives, neighbours in structure and some others; about 1% of the full set was active somewhere.

SMILES | FXIIa inh 1536 | hK5 inh | Thrombin inh | Furin inh | HSV replic up | FXIa inh
Cc1ccc(-c2nnc3n2N=C(c2ccc(Br)cc2)CS3)cc1 | 53* | -8 | -6 | -33 | i | 40
CC(=O)Nc1ccc(NC(=O)CSc2ccccn2)cc1 | -1 | -4 | -1 | -7 | i | -11
O=C(N/N=C/c1c[nH]c2ccccc12)c1cc(-c2ccc3ccccc3c2)n[nH]1 | 12 | -7 | -5 | -2 | i | 7
Cc1cccc(C)c1OCC(=O)NNC(=O)c1ccoc1C | 16 | -7 | 1 | -13 | i | 0
c1nc(Nc2ccc(N3CCOCC3)cc2)c2ccsc2n1 | 7 | 2 | -3 | -15 | i | 4
O=C(c1ccco1)[C@@H]1[C@@H]2C(=O)N(c3ccccc3)C(=O)[C@@H]2C2c3ccccc3C=CN21 (some centres undefined) | . | . | . | -9 | i | .
Cc1occc1C(=O)Nc1ccccc1C(=O)O | 3 | -9 | 1 | -20 | i | -1
CC(=O)c1ccc2c(c1)N(C)c1ccccc1S2 | 21 | 41* | 17 | -5 | i | 16
Cc1cccc(C)c1NC(=O)CSc1nnc(-c2cccnc2)o1 | 4 | -2 | 14 | -30 | i | -5
COc1cc(OC)c(S(=O)(=O)Nc2ccccc2N2CCOCC2)cc1NC(C)=O | 2 | -3 | -19 | -7 | i | -6
COC(=O)CCCCC1SCC(NC(=O)c2ccccc2)C1=O (centres undefined) | 10 | -6 | -3 | -15 | i | 14
CCOCCCn1c(=NC(=O)c2cccs2)c(C#N)cc2c(=O)n3ccccc3nc21 | 6 | -2 | -11 | -16 | i | -2
CC(=O)c1ccc(OCC(O)CN2CCC(C)CC2)cc1 (centres undefined) | 11 | -7 | -1 | -18 | i | 7
O=C(Cn1nc(C(F)F)cc1C(F)F)NNC(=S)Nc1ccc(F)cc1 | -17 | -223 | 50* | -2 | i | -4
Cn1nnnc1SCC(=O)N1CCc2ccccc2C1 | 35 | 59* | 25 | -25 | i | 11
COc1cc(OC)cc(C(=O)NNC(=O)c2ccccc2Br)c1 | 1 | 31 | 89* | -6 | i | -4
COC(=O)CSc1nnc(-c2ccccc2OC)n1-c1ccc(C)cc1 | 30 | 43* | 46* | 4 | i | 7
Cc1cccc(-c2nnc3n2N=C(c2ccc(Br)cc2)CS3)c1 | . | . | . | . | i | .
Cc1ccc(-c2c[n+](CC(=O)Nc3nc(-c4ccccc4)cs3)c3n2CCC3)cc1 | 5 | 2 | 4 | -17 | i | 2
CSc1nnc(CNS(=O)(=O)c2ccc(Cl)cc2)n1C | 9 | -6 | -3 | -27 | i | -1
CSc1ccc(NC(=O)Nc2ccc(C(=O)NCC(=O)O)cc2)cc1 | 2 | 64* | -8 | 1 | i | -2
CCOc1ccc(NS(=O)(=O)c2ccc(NC(=S)NC(=O)C(C)C)cc2)cc1 | 15 | 52* | 7 | -6 | i | 1
Cc1c(C(=O)N2CCC(C(N)=O)CC2)sc(N)c1C#N | 9 | 107* | 104* | -18 | . | 8
COc1ccc(OCC(=O)OC2CCCN(C)C2)cc1 (centres undefined) | 16 | 5 | 0 | -31 | i | 0
CC(=O)c1[nH]c(C)c(C(C)=O)c1C | 30 | 47* | 8 | -11 | i | 3
SMILES | FXIIa inh 1536 | hK5 inh | Thrombin inh | Furin inh | HSV replic up | FXIa inh
N#Cc1nc(COc2ccc(F)cc2)oc1NCCN1CCOCC1 | -7 | -26 | -15 | -20 | i | -11
CN(NC1OC(=O)c2ccccc21)c1ncc(Cl)cc1C(F)(F)F (centres undefined) | 107* | 35 | 14 | 11 | i | 16
COc1ccc(CCNC(=O)CO/N=C/c2cc3c(cc2Br)OCO3)cc1OC | 3 | -6 | . | -26 | i | 3
CC(C)C(=O)NC(=S)Nc1ccc(S(=O)(=O)Nc2ccccc2)cc1 | -1 | 43* | 23 | -18 | i | 3
Cc1csc(NC(=O)C(CC(C)C)NS(=O)(=O)c2ccc3c(c2)oc(=O)n3C)n1 (centres undefined) | 107* | 55* | 8 | -30 | i | 7
COCC(O)CNc1ccccc1 (centres undefined) | 16 | -4 | 3 | -14 | i | 10
CN(Cc1ccc(F)cc1)C(=O)COc1ccccc1-c1ccccc1 | 4 | -1 | -8 | 0 | i | -2
CCc1ccc(C(=O)COC(=O)c2cccc(N3C(=O)c4c(C)nc5ccccc5c4C3=O)c2)cc1 | 17 | 51* | 9 | -12 | i | 0
Cc1cc(NC(=O)COc2c(C)cccc2C)no1 | 32 | 27 | 5 | -12 | i | 15
COC(=O)c1ccccc1NC(=O)C1CC(=O)N(c2ccccc2)C1 (centres undefined) | 13 | -1 | -2 | -15 | i | 6
COc1cc(NS(=O)(=O)c2ccc(NC(C)=O)cc2)ncn1 | 14 | -7 | -1 | -26 | i | 6
CCOc1ccccc1NC(=O)c1cccc(S(=O)(=O)N(Cc2ccccc2)c2ccccc2OC)c1 | 23 | 4 | -5 | -12 | i | 17
Cc1ccc(S(=O)(=O)CCN2C=CC(C(F)(F)F)=NCC2)cc1 | 41* | 34 | 4 | 13 | i | 21
Cc1ccccc1NC(=O)c1cccc(N2C(=O)C3C4CCC(C4)C3C2=O)c1 (centres undefined) | 21 | 43* | 21 | -4 | i | 15
Cc1nn(Cc2ccc(C(=O)NN)cc2)c(C)c1Cl | 12 | 3 | 3 | -15 | i | 5
Cc1nn(CCc2nn[nH]n2)c2nc(-c3ccc(Br)cc3)cc(C(F)(F)F)c12 | 41* | 31 | 9 | 3 | i | 27
CC(=O)c1c(C)[nH]c(C(=O)CSc2nnc(C)s2)c1C | 25 | 52* | 40 | -13 | i | 28
COc1ccc(N(CC(=O)Nc2ccc3c(c2)OCCO3)S(=O)(=O)c2c(C)nn(C)c2C)cc1 | 46* | 31 | 27 | -10 | . | 21
CN(C)C(=O)CSC1c2ccccc2C(=O)N1c1ccccc1 (centres undefined) | 11 | 78* | 7 | -18 | i | 3
O=C(C[n+]1cc(-c2ccccc2)n2c1CCC2)Nc1nc(-c2ccccc2)cs1 | 41* | 42* | 18 | -24 | i | 30
COc1ccccc1NC(=O)CN1CCSc2ccccc21 | 12 | 3 | 3 | -16 | i | 2
O=C(NCc1ccccc1)C1COc2ccccc2O1 (centres undefined) | 15 | -7 | 6 | 30* | i | 5
O=C(CN(Cc1cccs1)C(=O)CCC(=O)Nc1nccs1)NCc1ccccc1 | 107* | 105* | 17 | -23 | i | 8

Screening results from PubChem BioAssay.
